Test [1] addresses T1, 5-hydroxytryptamine receptor 1A (Homo sapiens) (UniProt P08908).
T1 sequence (whole entry): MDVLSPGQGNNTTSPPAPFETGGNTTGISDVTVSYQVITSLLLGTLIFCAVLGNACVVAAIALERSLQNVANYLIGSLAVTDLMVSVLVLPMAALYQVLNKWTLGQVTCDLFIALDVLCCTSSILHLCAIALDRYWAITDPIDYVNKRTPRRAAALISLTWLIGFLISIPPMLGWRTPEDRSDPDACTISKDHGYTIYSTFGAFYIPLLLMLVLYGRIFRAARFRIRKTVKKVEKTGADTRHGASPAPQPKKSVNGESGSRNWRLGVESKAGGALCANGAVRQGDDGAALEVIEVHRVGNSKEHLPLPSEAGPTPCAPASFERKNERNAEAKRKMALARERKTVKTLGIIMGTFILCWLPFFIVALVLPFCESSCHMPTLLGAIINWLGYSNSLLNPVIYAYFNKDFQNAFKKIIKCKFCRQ
As to the kind of experiment: Maximal stimulation was expressed as percentage of the maximal 5-HT response in the [35S]GTP-gamma-S, binding assay on 5-hydroxytryptamine 1A receptor. The test is classed as functional. The method in brief:
(§1)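 Membranes of HeLa cells expressing human 5-HT1A, in 20 mM HEPES, 3 mM MgCl2, 120 mM NaCl pH 7.4. Preincubated 20 min at 30 °C with 30 µM GDP and drug (0.1 nM–100 µM) or 5-HT as reference curve. [35S]GTPγS (200–250 pM) then added for 30 min at 30 °C. Nonspecific binding with 10 µM GTPγS. Curves fitted by ALLFIT to give Emax and pD2 (−log EC50).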
In general terms: Binding of GTPγS marks nucleotide exchange on a G protein.

In test [2] the target is T1, 5-hydroxytryptamine receptor 1A (Homo sapiens). As to the kind of experiment: Potency (pD2) for the stimulation of [35S]GTP-gamma-S, binding on 5-hydroxytryptamine 1A receptor. The test is classed as functional. In a few lines: as §1
Test [3] can be described thus: Selectivity expressed as a ratio of affinity against Alpha 1A-Adrenoceptor to that of 5-HT1A receptor.
Test [4] is described as follows: Selectivity expressed as a ratio of affinity against Alpha 1b-Adrenoceptor to that of 5-HT1A receptor.
Test [5] is described as follows: Selectivity expressed as a ratio of affinity against Alpha 1d-Adrenoceptor to that of 5-HT1A receptor.
Test [6] addresses T2, 5-hydroxytryptamine receptor 1A (Homo sapiens, UniProt P08908).
T2 sequence (P08908 whole entry): T1 sequence (whole entry)
As to the kind of experiment: Binding affinity on human cloned 5-hydroxytryptamine 1A receptor transfected in human cell lines (He La). The test is classed as cell-based, Cell line. The method in brief: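 HeLa cells stably expressing human 5-HT1A (genomic clone G-21), grown in DMEM with 10% FCS. […] Nonspecific binding with 10 µM 5-HT. Filtration through PEI-pretreated filters.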

For the compound `COc1cccc2c(CCCN3CCN(c4ccccn4)CC3)cccc12`, the Emax (in general, the maximal effect, on the per cent scale that the assay sets) in test [1] was 86.3%. The compound also registered a pD2 in test [2] of 7.87. In addition, the Selectivity in test [3] came to 0.5; in test [4], 1; in test [5] it was 4.
`COc1cccc2c1CCCC2CCCN1CCN(c2ccccn2)CC1` (stereo unspecified): in test [1], the Emax is 98.2%. Besides, in test [6], the Ki (commonly the equilibrium dissociation constant of an inhibitor or competing ligand from its target) was determined as 80 pM. Moreover, the pD2 in test [2] amounted to 10.2. The Selectivity in test [3] is 4; in test [4], 98; in test [5], 74.
The compound `COc1cccc2c(CCCNCCOc3ccccn3)cccc12` came in with a maximum response (Emax) in test [1] of 48%. The compound also showed a pD2 in test [2] of 8.2. In addition, the Selectivity in test [3] is 17; in test [4], 314; in test [5], 97.
The compound `COc1cccc2c1CCCC2CCCNCCOc1ccccn1` (stereo unspecified) showed an Emax in test [1] of 86.8%. The same compound had a pD2 in test [2] of 10.2. In addition, the values for the Selectivity in test [3], in test [4] and in test [5] were 2, 115 and 55, respectively.

(Values after ChEMBL document CHEMBL1134307, “trans-4-[4-(Methoxyphenyl)cyclohexyl]-1-arylpiperazines: a new class of potent and selective 5-HT(1A) receptor ligands as conformationally constrained analogues of 4-[3-(5-methoxy-1,2,3,4-tetrahydronaphthalen-1-yl)propyl]-1-arylpiperazines” (J Med Chem, 2001).)
